Data published in ChEMBL document CHEMBL4311937, “Repositioning Salirasib as a new antimalarial agent” (Medchemcomm, 2019).
pIC50: −log10 of the molar value. Active and inactive are the calls of the source. The calls are words filed in the database; no cut-off is given here.

Legend:
Plasmodium falciparum [1] = test: Antimalarial activity against synchronized ring stage Plasmodium falciparum 3D7 transfected with nano-luciferase assessed as parasite growth inhibition after 72 hrs by Nano-Glo luciferase assay; type: functional, organism-based; settings: 3D7, 72 h
Outline: (§1)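 Assays started at 1% ring stage and 2% hematocrit, with serial RPMI dilutions from 20 mM ethanol stocks. Cultures were lysed with an equal volume of 0.02% saponin buffer containing Nano-Glo substrate, and luminescence was read for 30 s. IC50 was fitted by variable-slope nonlinear regression; 3 experiments ×3 technical replicates.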

Plasmodium falciparum [2] = test: Antimalarial activity against synchronized ring stage Plasmodium falciparum 3D7 transfected with nano-luciferase assessed as parasite growth inhibition at 200 uM after 72 hrs by Nano-Glo luciferase assay; type: functional, organism-based
Vero = test: Cytotoxicity against African green monkey Vero cells after 72 hrs by MTT assay; type: cell-based; settings: Chlorocebus sabaeus
Outline: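 Vero cells in DMEM with 10% FBS and penicillin/streptomycin, 37 °C, 5% CO₂, seeded at 3000 cells/well. Compounds came from 27 or 25 mM DMSO stocks diluted in medium, with matching DMSO controls. After 72 h, cells got 0.5 mg/mL MTT for 4 h at 37 °C; formazan was dissolved in DMSO and absorbance read at 562 nm.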

[3] = Selectivity index, ratio of IC50 for African green monkey Vero cells to IC50 for synchronized ring stage Plasmodium falciparum 3D7 transfected with nano-luciferase; type: toxicity; settings: read-out: Ratio IC50
Erythrocyte [4] = test: Hemolytic activity in erythrocytes (unknown origin) at 100 uM; type: ADME, cell-based
Erythrocyte [5] = test: Hemolytic activity in erythrocytes (unknown origin) at 200 uM; type: ADME, cell-based
Plasmodium falciparum [6] = test: Antimalarial activity against synchronized ring stage Plasmodium falciparum 3D7 assessed as parasite growth inhibition measured after 24 to 96 hrs; type: functional, organism-based; settings: in the assay text read “24 to 72 hrs” for “24 to 96 hrs”
Outline: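 Sorbitol-synchronized 3D7 rings grown in RPMI-1640 with 0.5% Albumax I under 5% CO₂/5% O₂/90% N₂. Started at 1% ring stage, 2% hematocrit, with serial dilutions in RPMI from 20 mM ethanol stocks, plus ethanol solvent controls. Followed up to 72 h. Growth was read by SYBR Green I lysis-buffer staining (485/520 nm) and confirmed by Giemsa smears. IC50 came from variable-slope nonlinear regression; 3 experiments ×3 technical replicates.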

Plasmodium falciparum [7] = test: Antimalarial activity against synchronized ring stage Plasmodium falciparum 3D7 transfected with nano-luciferase assessed as parasite growth inhibition after 48 hrs by Nano-Glo luciferase assay; type: functional, organism-based; settings: 3D7, 48 h
Outline: as §1, with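 “nLuc-exporting transfected 3D7 rings were sorbitol-synchronized and cultured in RPMI-1640/0.5% Albumax I under 5% CO₂/5% O₂/90% N₂. Assays” for “Assays”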

Structure (SMILES): O=C(O)c1ccccc1SC1CCCCC1
- pIC50 (Plasmodium falciparum [1]): < 3.70
- Activity (Plasmodium falciparum [2]): Active

Structure (SMILES): CCOC(=O)Cn1cc(CSc2ccccc2C(=O)O)nn1
- pIC50 (Plasmodium falciparum [1]): < 3.70
- Activity (Plasmodium falciparum [2]): Active

Structure (SMILES): C/C(=C\CSc1ccccc1C(=O)O)CCCC(C)CCCC(C)CCCC(C)C (centres undefined)
- pIC50 (Vero): 4.28
- pIC50 (Plasmodium falciparum [1]): 4.87
- selectivity ratio [3]: 3.87
- Activity (Plasmodium falciparum [2]): Active

Structure (SMILES): CCCCCCCCCCCCCn1cc(CSc2ccccc2C(=O)O)nn1
- pIC50 (Vero): 4.23
- pIC50 (Plasmodium falciparum [1]): 4.70
- selectivity ratio [3]: 2.99
- Activity (Plasmodium falciparum [2]): Active

Structure (SMILES): CCCCCCCCn1cc(CSc2ccccc2C(=O)O)nn1
- pIC50 (Plasmodium falciparum [1]): < 3.70
- Activity (Plasmodium falciparum [2]): Active

Structure (SMILES): O=C(O)c1ccccc1SCc1cn(C/C=C/c2ccccc2)nn1
- pIC50 (Vero): < 3.70
- pIC50 (Plasmodium falciparum [1]): 4.18
- selectivity ratio [3]: > 3.06
- Activity (Plasmodium falciparum [2]): Active

Structure (SMILES): CCOC(=O)CCn1cc(CSc2ccccc2C(=O)O)nn1
- pIC50 (Plasmodium falciparum [1]): < 3.70
- Activity (Plasmodium falciparum [2]): Active

Structure (SMILES): O=C(O)c1ccccc1SC/C=C/c1ccccc1
- pIC50 (Plasmodium falciparum [1]): < 3.70
- Activity (Plasmodium falciparum [2]): Active

Structure (SMILES): CC(C)=CCC/C(C)=C/Cn1cc(CSc2ccccc2C(=O)O)nn1
- pIC50 (Plasmodium falciparum [1]): < 3.70
- Activity (Plasmodium falciparum [2]): Active

Structure (SMILES): CCCCCCCCCCn1cc(CSc2ccccc2C(=O)O)nn1
- pIC50 (Plasmodium falciparum [1]): < 3.70
- Activity (Plasmodium falciparum [2]): Active

Structure (SMILES): C/C(=C\Cn1cc(CSc2ccccc2C(=O)O)nn1)CCCC(C)CCCC(C)CCCC(C)C (centres undefined)
- pIC50 (Vero): 4.47
- pIC50 (Plasmodium falciparum [1]): 5.01
- selectivity ratio [3]: 3.67
- Activity (Plasmodium falciparum [2]): Active
- Activity (Erythrocyte [4]): Non-Toxic
- Activity (Erythrocyte [5]): Toxic

Structure (SMILES): CCCCCCCCCCCCCCCCn1cc(CSc2ccccc2C(=O)O)nn1
- pIC50 (Vero): 4.57
- pIC50 (Plasmodium falciparum [1]): 4.84
- selectivity ratio [3]: 1.86
- Activity (Plasmodium falciparum [2]): Active
- Activity (Erythrocyte [4]): Non-Toxic
- Activity (Erythrocyte [5]): Toxic

Structure (SMILES): CC(C)=CCC/C(C)=C/CSc1ccccc1C(=O)O
- pIC50 (Plasmodium falciparum [1]): < 3.70
- Activity (Plasmodium falciparum [2]): Active

Structure (SMILES): CC(C)=CCC/C(C)=C/CC/C(C)=C/CSc1ccccc1C(=O)O [SALIRASIB]
- pIC50 (Vero): 3.68
- pIC50 (Plasmodium falciparum [6]): 4.85
- pIC50 (Plasmodium falciparum [1]): 4.69
- selectivity ratio [3]: 10.3
- Activity (Plasmodium falciparum [2]): Active

Structure (SMILES): O=C(O)c1ccccc1SCc1cn(CCc2ccccc2)nn1
- pIC50 (Plasmodium falciparum [1]): < 3.70
- Activity (Plasmodium falciparum [2]): Active

Structure (SMILES): CCOC(=O)CCSc1ccccc1C(=O)O
- pIC50 (Plasmodium falciparum [1]): < 3.70
- Activity (Plasmodium falciparum [2]): Active

Structure (SMILES): CC(C)=CCC/C(C)=C/CC/C(C)=C/Cn1cc(CSc2ccccc2C(=O)O)nn1
- pIC50 (Vero): < 3.70
- pIC50 (Plasmodium falciparum [1]): 4.59
- selectivity ratio [3]: > 7.7
- Activity (Plasmodium falciparum [2]): Active

Structure (SMILES): C#CCSc1ccccc1C(=O)O
- pIC50 (Plasmodium falciparum [1]): < 3.70
- Activity (Plasmodium falciparum [2]): Active

Structure (SMILES): O=C(O)c1ccccc1SCc1cn(CCCc2ccccc2)nn1
- pIC50 (Plasmodium falciparum [1]): < 3.70
- Activity (Plasmodium falciparum [2]): Active

Structure (SMILES): O=C(O)c1ccccc1SCc1cn(C2CCCCC2)nn1
- pIC50 (Plasmodium falciparum [1]): < 3.70
- Activity (Plasmodium falciparum [2]): Active

Structure (SMILES): CCCCCCCCSc1ccccc1C(=O)O
- pIC50 (Plasmodium falciparum [1]): < 3.70
- Activity (Plasmodium falciparum [2]): Active

Structure (SMILES): O=C(O)c1ccccc1SCc1cn(Cc2ccccc2)nn1
- pIC50 (Plasmodium falciparum [1]): < 3.70
- Activity (Plasmodium falciparum [2]): Active

Structure (SMILES): CC(C)=CCn1cc(CSc2ccccc2C(=O)O)nn1
- pIC50 (Plasmodium falciparum [1]): < 3.70
- Activity (Plasmodium falciparum [2]): Active

Structure (SMILES): CC(C)=CCSc1ccccc1C(=O)O
- pIC50 (Plasmodium falciparum [1]): < 3.70
- Activity (Plasmodium falciparum [2]): Active

Structure (SMILES): C[C@H]1[C@H](OC(=O)CCC(=O)O)O[C@@H]2O[C@@]3(C)CC[C@H]4[C@H](C)CC[C@@H]1[C@@]24OO3 [ARTESUNATE]
- pIC50 (Plasmodium falciparum [7]): 8.76 to 8.79

Structure (SMILES): CCCCCCCCCCSc1ccccc1C(=O)O
- pIC50 (Plasmodium falciparum [1]): < 3.70
- Activity (Plasmodium falciparum [2]): Active

Structure (SMILES): O=C(O)c1ccccc1SCc1cn(Cc2ccc3ccccc3c2)nn1
- pIC50 (Vero): 3.84
- pIC50 (Plasmodium falciparum [1]): 4.69
- selectivity ratio [3]: 6.95
- Activity (Plasmodium falciparum [2]): Active
